# Test results: PMC11904594 (Current Research in Microbial Sciences, 2025)
# Columns and labels:
# S. aureus ATCC 29,213 [1] = experiment: MIC, broth microdilution; assay type: cell-based, Staphylococcus aureus; conditions: MHB II, 10^6 CFU/ml, 37 °C, 24 h, triplicate
# In short: (§1)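 Broth microdilution per CLSI. Strains were freshly plated on LB agar from glycerol stocks; the colistin-resistant lpxD mutant was plated on LB with 10 µg/ml colistin. Inoculum was 10^6 CFU/ml in Mueller Hinton broth II with two-fold dilutions of test compound from 100 to 0.10 µg/ml, incubated at 37 °C for 24 h. MIC was the lowest concentration with no growth.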
# S. aureus MRSA USA 300 [2] = experiment: MIC, broth microdilution; assay type: cell-based, Staphylococcus aureus; conditions: MHB II, 10^6 CFU/ml, 37 °C, 24 h, triplicate
# In short: as §1
# [3] = system: P. aeruginosa ATCC 27,853; experiment: MIC, broth microdilution; assay type: cell-based, Pseudomonas aeruginosa; conditions: MHB II, 10^6 CFU/ml, 37 °C, 24 h, triplicate
# In short: as §1
# P. aeruginosa (ST175–1) [4] = experiment: MIC, broth microdilution; assay type: cell-based, Pseudomonas aeruginosa; conditions: MHB II, 10^6 CFU/ml, 37 °C, 24 h, triplicate
# In short: as §1
# A. baumannii ATCC 19,606 [5] = experiment: MIC, broth microdilution; assay type: cell-based, Acinetobacter baumannii; conditions: MHB II, 10^6 CFU/ml, 37 °C, 24 h, triplicate
# In short: as §1
# A. baumannii IB010 [6] = experiment: MIC, broth microdilution; assay type: cell-based, Acinetobacter baumannii; conditions: MHB II, 10^6 CFU/ml, 37 °C, 24 h, triplicate
# In short: as §1
# A. baumannii Ab-1 [7] = experiment: MIC, broth microdilution; assay type: cell-based, Acinetobacter baumannii; conditions: MHB II, 10^6 CFU/ml, 37 °C, 24 h, triplicate
# In short: as §1
# [8] = system: K. pneumoniae ATCC 43,816; experiment: MIC, broth microdilution; assay type: cell-based, Klebsiella pneumoniae; conditions: MHB II, 10^6 CFU/ml, 37 °C, 24 h, triplicate
# In short: as §1
# K. pneumoniae CG258 [9] = experiment: MIC, broth microdilution; assay type: cell-based, Klebsiella pneumoniae; conditions: MHB II, 10^6 CFU/ml, 37 °C, 24 h, triplicate
# In short: as §1
# E. coli ATCC 25,922 [10] = experiment: MIC, broth microdilution; assay type: cell-based, Escherichia coli; conditions: MHB II, 10^6 CFU/ml, 37 °C, 24 h, triplicate
# In short: as §1
# E. coli ESBL 1057.1 [11] = experiment: MIC, broth microdilution; assay type: cell-based, Escherichia coli; conditions: MHB II, 10^6 CFU/ml, 37 °C, 24 h, triplicate
# In short: as §1
# S. aureus ATCC 29,213 [12] = experiment: Minimum bactericidal concentration; assay type: cell-based, Staphylococcus aureus; conditions: lowest concentration reducing at least 99.9 % of growth, plated on LB, 37 °C, 24 h, triplicate
# S. aureus MRSA USA 300 [13] = experiment: Minimum bactericidal concentration; assay type: cell-based, Staphylococcus aureus; conditions: lowest concentration reducing at least 99.9 % of growth, plated on LB, 37 °C, 24 h, triplicate
# [14] = system: P. aeruginosa ATCC 27,853; experiment: Minimum bactericidal concentration; assay type: cell-based, Pseudomonas aeruginosa; conditions: lowest concentration reducing at least 99.9 % of growth, plated on LB, 37 °C, 24 h, triplicate
# P. aeruginosa (ST175–1) [15] = experiment: Minimum bactericidal concentration; assay type: cell-based, Pseudomonas aeruginosa; conditions: lowest concentration reducing at least 99.9 % of growth, plated on LB, 37 °C, 24 h, triplicate
# A. baumannii ATCC 19,606 [16] = experiment: Minimum bactericidal concentration; assay type: cell-based, Acinetobacter baumannii; conditions: lowest concentration reducing at least 99.9 % of growth, plated on LB, 37 °C, 24 h, triplicate
# A. baumannii IB010 [17] = experiment: Minimum bactericidal concentration; assay type: cell-based, Acinetobacter baumannii; conditions: lowest concentration reducing at least 99.9 % of growth, plated on LB, 37 °C, 24 h, triplicate
# A. baumannii Ab-1 [18] = experiment: Minimum bactericidal concentration; assay type: cell-based, Acinetobacter baumannii; conditions: lowest concentration reducing at least 99.9 % of growth, plated on LB, 37 °C, 24 h, triplicate
# [19] = system: K. pneumoniae ATCC 43,816; experiment: Minimum bactericidal concentration; assay type: cell-based, Klebsiella pneumoniae; conditions: lowest concentration reducing at least 99.9 % of growth, plated on LB, 37 °C, 24 h, triplicate
# K. pneumoniae CG258 [20] = experiment: Minimum bactericidal concentration; assay type: cell-based, Klebsiella pneumoniae; conditions: lowest concentration reducing at least 99.9 % of growth, plated on LB, 37 °C, 24 h, triplicate
# E. coli ATCC 25,922 [21] = experiment: Minimum bactericidal concentration; assay type: cell-based, Escherichia coli; conditions: lowest concentration reducing at least 99.9 % of growth, plated on LB, 37 °C, 24 h, triplicate
# E. coli ESBL 1057.1 [22] = experiment: Minimum bactericidal concentration; assay type: cell-based, Escherichia coli; conditions: lowest concentration reducing at least 99.9 % of growth, plated on LB, 37 °C, 24 h, triplicate
# [23] = system: 11 bacterial strains (S. aureus, P. aeruginosa, A. baumannii, K. pneumoniae, E. coli); experiment: Antimicrobial activity screening, summary over groups of strains; assay type: cell-based; conditions: 50 µg/ml screen
# 11 bacterial strains = experiment: MBC, summary over all strains; assay type: cell-based; conditions: highest value over all strains, converted to molar
# In short: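 The no-peptide growth well, serially diluted and plated, served as reference. Percent growth was calculated from CFU counts; MBC was the lowest concentration giving ≥99.9 % reduction (CLSI). Triplicate.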
# K. pneumoniae CG258 [24] = experiment: Time-kill assay; assay type: cell-based, Klebsiella pneumoniae; conditions: peptide at 2× MIC
# In short: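 Broth without compound was the growth control. Samples taken at 0, 3, 6 and 24 h were diluted and plated on MH II agar for CFU counts. Each curve was run at least in duplicate.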
# P. aeruginosa ST175–1 = experiment: Inhibition of biofilm formation; assay type: cell-based, Pseudomonas aeruginosa; conditions: ¼ MIC
# In short: (§2)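 Medium was discarded, wells washed with PBS, and biofilm stained with 1 % crystal violet for 15 min at room temperature. After two PBS washes, stain was eluted in 70 % ethanol and read at 595 nm. SBF = (OD595 − OD595 […])/OD600: weak ≤0.5, moderate 0.5–1, strong >1. Triplicate; Kruskal-Wallis with Dunn's test.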
# A. baumannii ATCC 19,606 [25] = experiment: Inhibition of biofilm formation; assay type: cell-based, Acinetobacter baumannii; conditions: ¼ MIC
# In short: as §2
# A. baumannii Ab-1 [26] = experiment: Inhibition of biofilm formation; assay type: cell-based, Acinetobacter baumannii; conditions: ¼ MIC
# In short: as §2
# [27] = system: K. pneumoniae ATCC 43,816; experiment: Inhibition of biofilm formation; assay type: cell-based, Klebsiella pneumoniae; conditions: ¼ MIC
# In short: as §2
# E. coli ATCC 25,922 [28] = experiment: Inhibition of biofilm formation; assay type: cell-based, Escherichia coli; conditions: ¼ MIC
# In short: as §2
# Stability in human serum = assay type: in vitro ADME; conditions: 25 % (v/v)
# In short: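 Test compound was added to RPMI with human serum pre-equilibrated at 37 °C, giving 333.33 µM final compound and 25 % (v/v) final serum. Mixtures were stirred at 37 °C for 10, 30, 45 or 60 min. Proteins were precipitated with 96 % ethanol, cooled at 4 °C for 15 min and spun at 14,000 g. Supernatants were run on C18 RP-HPLC (TFA/CH3CN gradient, 220 nm); degradation was taken from loss of native peak area. Duplicate.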
# [29] = system: Galleria mellonella larvae; experiment: In vivo toxicity in Galleria mellonella larvae; conditions: G. mellonella larvae, 50 µg/larvae (10 μl of 5 mg/ml), 30 °C, N=10 per group
# In short: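 Sixth-instar Galleria mellonella larvae (200–300 mg) were held in sawdust at 4 °C until use. Groups of ten were injected with 10 μl of test compound, colistin or 0.9 % NaCl saline control into the second rear proleg, then kept at 30 °C.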
compound,measurement,setting,value
CC[C@H](C)[C@H](NC(=O)[C@H](CCCCN)NC(=O)[C@H](CCCCN)NC(=O)[C@H](Cc1ccccc1)NC(=O)[C@H](CC(C)C)NC(=O)[C@H](CCCCN)NC(=O)[C@@H](N)CCCCN)C(=O)N[C@@H](CC(C)C)C(=O)N[C@@H](CCCCN)C(=O)N[C@@H](Cc1ccccc1)C(=O)N[C@@H](CC(C)C)C(N)=O [BP76],MIC,"S. aureus ATCC 29,213 [1]",25 µg/mL
same,MIC,S. aureus MRSA USA 300 [2],50 µg/mL
same,MIC,[3],50 µg/mL
same,MIC,P. aeruginosa (ST175–1) [4],50 µg/mL
same,MIC,"A. baumannii ATCC 19,606 [5]",6.25 µg/mL
same,MIC,A. baumannii IB010 [6],25 µg/mL
same,MIC,A. baumannii Ab-1 [7],12.5 µg/mL
same,MIC,[8],12.5 µg/mL
same,MIC,K. pneumoniae CG258 [9],6.25 µg/mL
same,MIC,"E. coli ATCC 25,922 [10]",6.25 µg/mL
same,MIC,E. coli ESBL 1057.1 [11],12.5 µg/mL
same,MBC,"S. aureus ATCC 29,213 [12]",25 µg/mL
same,MBC,S. aureus MRSA USA 300 [13],50 µg/mL
same,MBC,[14],50 µg/mL
same,MBC,P. aeruginosa (ST175–1) [15],50 µg/mL
same,MBC,"A. baumannii ATCC 19,606 [16]",6.25 µg/mL
same,MBC,A. baumannii IB010 [17],25 µg/mL
same,MBC,A. baumannii Ab-1 [18],12.5 µg/mL
same,MBC,[19],12.5 µg/mL
same,MBC,K. pneumoniae CG258 [20],6.25 µg/mL
same,MBC,"E. coli ATCC 25,922 [21]",6.25 µg/mL
same,MBC,E. coli ESBL 1057.1 [22],12.5 µg/mL
same,growth inhibition of all the strains,"[23]; all strains, Gram-negative and Gram-positive",≈ 90%
same,highest MBC observed,11 bacterial strains,0.04 mmol/L
same,bactericidal activity in time-kill assay,K. pneumoniae CG258 [24]; 6 h,able to reduce growth to bactericidal level
same,bactericidal activity in time-kill assay,K. pneumoniae CG258 [24]; 24 h,not at 24 h
same,SBF index compared to BP607,P. aeruginosa ST175–1,reduced SBF indices compared to BP607
same,SBF index compared to BP607,"A. baumannii ATCC 19,606 [25]",reduced SBF indices compared to BP607
same,SBF index compared to BP607,A. baumannii Ab-1 [26],reduced SBF indices compared to BP607
same,SBF index compared to BP607,[27],reduced SBF indices compared to BP607
same,production of biofilm,"E. coli ATCC 25,922 [28]",reduced production of biofilm
same,"remaining at 1 h, 333.33 µM",Stability in human serum,15%
same,survival after 24h,[29],100%
CC[C@H](C)[C@H](NC(=O)[C@H](CCCCN)NC(=O)[C@H](CCCCN)NC(=O)[C@H](Cc1ccccc1)NC(=O)[C@H](CC(C)C)NC(=O)[C@H](CCCCN)NC(=O)[C@H](CCCCN)NS(=O)(=O)c1ccc(C)cc1)C(=O)N[C@@H](CC(C)C)C(=O)N[C@@H](CCCCN)C(=O)N[C@@H](CCCCN)C(=O)N[C@@H](CC(C)C)C(N)=O [BP125],"growth inhibition in all strains except both K. pneumoniae and E. coli ATCC 25,922",[23],≥ 83%
